Species on record: Cavia porcellus
Assay: Concentration to produce 50%inhibition of the electrically evoked twitch in guinea pig
Assay type: functional
Method in brief: (§1)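 Electrically evoked twitch of guinea pig tissue. IC50, the concentration giving 50% inhibition of the twitch, was calculated by linear regression. Potency was expressed relative to normorphine assayed on the same tissues.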

`Oc1ccc2c3c1O[C@H]1[C@@H](O)C=C[C@H]4[C@@H](C2)NCC[C@@]341` [NORMORPHINE] gave an IC50 of 31.3 nM.

Species on record: Cavia porcellus
Assay: Relative potency to that of normorphine in the electrically stimulated Guinea pig ileum test
Assay type: functional
Method in brief: as §1

Point of comparison: `CN1CCC2(CC1)c1ccccc1Oc1c(S)cccc12`, Relative potency 0.001. Against it:
- CN1CCC2(CC1)c1cccc(O)c1Oc1cccc(F)c12 — higher, 0.16
- CN1CCC2(CC1)c1cccc(O)c1Oc1cccc(Cl)c12 — higher, 0.031
- COc1cccc2c1C1(CCN(C)CC1)c1cccc(O)c1O2 — higher, 0.094
- CCC(=O)C(CC(C)N(C)C)(c1ccccc1)c1ccccc1 (stereo not drawn) [METHADONE] — higher, 0.91
- CC(=O)Nc1cccc2c1Oc1ccccc1C21CCN(C)CC1 — higher, 0.008
- Cc1cccc2c1C1(CCN(C)CC1)c1cccc(O)c1O2 — higher, 0.237
- CC(=O)Oc1cccc2c1Oc1ccccc1C21CCN(C)CC1 — higher, 1
- c1ccc(NCCN2CCC3(CC2)c2ccccc2Oc2ccccc23)cc1 — higher, 3.5
- CN1CCC2(CC1)c1ccccc1Oc1c(N)cccc12 — higher, 0.055
- CN1CCC2(CC1)c1ccccc1Oc1c(O)cccc12 — higher, 0.175
- CN1CCC2(CC1)c1ccccc1Oc1c(CO)cccc12 — higher, 0.004
